Blank lines part the entries; values can stand above or below the compound they belong to. The source made the active and inactive calls. No cut-off for these calls is given here.
Key:
Rattus norvegicus [1] = experiment: Anticoagulant activity in Sprague-Dawley rat assessed as prothombin time at 1 umol/kg, iv administered for 6 days measured on day 7 by coagulometric analysis (reference value: 13.5 +/- 0.32 secs); type: functional
Rattus norvegicus [2] = experiment: Anticoagulant activity in Sprague-Dawley rat assessed as thombin time at 1 umol/kg, iv administered for 6 days measured on day 7 by coagulometric analysis (reference value: 19.38 +/- 0.72 secs); type: functional
Rattus norvegicus [3] = experiment: Anticoagulant activity in Sprague-Dawley rat assessed as activated […] time at 1 umol/kg, iv administered for 6 days measured on day 7 by coagulometric analysis (reference value: 26.5 +/- 0.81 secs); type: functional
Rattus norvegicus [4] = experiment: Antidiabetic activity in Sprague-Dawley rat assessed as increase of plasma insulin level at 25 nmol/kg, ip administered 0.5 hrs prior to glucose challenge measured at 45 mins by ELISA; type: functional
Mus musculus [5] = experiment: Hypoglycemic activity in C57BL/6J-m+/+Leprdb (db/db) mouse assessed as time required to reduce plasma glucose level below 8.35 mM at 150 nmol/kg, ip administered for 0.5 hrs; type: functional
Summary of the method: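 Non-fasted male db/db mice (7 weeks, free access to food and water) got a single ip injection (25 or 150 nmol/kg) or saline. Glucose AUC0−48h and the time for glucose to return below 8.35 mM were derived. Mean ± SD, n = 6.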

Mus musculus [6] = experiment: Hypoglycemic activity in C57BL/6J-m+/+Leprdb (db/db) mouse assessed as reduction of plasma glucose level at 25 nmol/kg, ip administered 0.5 hrs prior to glucose challenge measured at 21.5 hrs by IPGTT (reference value: >30 mM); type: functional
Rattus norvegicus [7] = experiment: Anticoagulant activity in Sprague-Dawley rat assessed as prothombin time at 25 nmol/kg, iv administered for 6 days measured on day 7 by coagulometric analysis (reference value: 13.5 +/- 0.32 secs); type: functional
Mus musculus [8] = experiment: Hypoglycemic activity in C57BL/6J-m+/+Leprdb (db/db) mouse assessed as reduction of plasma glucose level at 25 nmol/kg, ip administered 0.5 hrs prior to glucose challenge measured at 21.5 to 24 hrs by IPGTT; type: functional, organism-based
[9] = Elimination half life in Sprague-Dawley rat at 15 nmol/kg, sc by LC-MS/MS analysis; type: ADME, organism-based; settings: in vivo, read-out: beta t1/2 (converted)
albumin = albumin (Homo sapiens, UniProt P02768); experiment: Binding affinity to human serum albumin at 100 ug/mL after 3 hrs relative to control; type: ADME; settings: read-out: PB (converted)
Summary of the method: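 Peptide at 100 μg/mL in PBS (50 μL) was incubated with HSA-conjugated Sepharose resin for 3 h at 25 °C, then centrifuged (1000 rpm, 10 min). Unbound peptide in the supernatant was quantified by micro BCA assay. Nonspecific adsorption was corrected with NHS-inactivated, albumin-free resin.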

Rattus norvegicus [10] = experiment: Antidiabetic activity in Sprague-Dawley rat assessed as reduction of plasma glucose level at 25 nmol/kg, ip administered 0.5 hrs prior to glucose challenge by OGTT (reference value: 13.32 +/- 1.84 mM); type: functional
Rattus norvegicus [11] = experiment: Antidiabetic activity in Sprague-Dawley rat assessed as increase of plasma insulin level at 25 nmol/kg, ip administered 0.5 hrs prior to glucose challenge measured for 120 mins by ELISA; type: functional, organism-based
Summary of the method: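 SD rats (200−250 g, n = 6/group) were fasted 12 h and given compound ip (25 nmol/kg) or saline 0.5 h before oral glucose (10 g/kg). Tail-vein blood glucose was read with a meter at −30, 0, 15, 30, 45, 60, 90, 120 and 180 min. Insulin was measured by rat insulin ELISA. Mean ± SD.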

Mus musculus [12] = experiment: Antidiabetic activity in C57BL/6J-m+/+Leprdb (db/db) mouse assessed as reduction of blood glucose level at 50 nmol/kg, ip qd administered for 49 days followed by glucose challenge on day 52 measured after 120 mins post glucose challenge by IPGTT; type: functional, organism-based
Summary of the method: (§1)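 Mice from the 49-day once-daily ip dosing study (db/db, n = 8/group) were tested by IPGTT on day 0 and day 52, 3 days after the last dose. They were fasted 18 h, challenged ip with 1 g/kg glucose, and tail-vein glucose was read with a meter at 0, 15, 30, 45, 60, 90 and 120 min.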

Rattus norvegicus [13] = experiment: Anticoagulant activity in Sprague-Dawley rat assessed as thombin time at 150 nmol/kg, iv administered for 6 days measured on day 7 by coagulometric analysis (reference value: 19.38 +/- 0.72 secs); type: functional
Mus musculus [14] = experiment: Hypoglycemic activity in C57BL/6J-m+/+Leprdb (db/db) mouse assessed as reduction of plasma glucose level at 25 nmol/kg, ip administered 0.5 hrs prior to glucose challenge measured up to 17 hrs by IPGTT (reference value: >30 mM); type: functional
[15] = Mean residence time in Sprague-Dawley rat at 15 nmol/kg, sc by LC-MS/MS analysis; type: ADME, organism-based; settings: in vivo
Mus musculus [16] = experiment: Antidiabetic activity in C57BL/6J-m+/+Leprdb (db/db) mouse assessed as reduction of blood glucose level at 50 nmol/kg, ip qd administered for 49 days followed by glucose challenge on day 52 measured up to 90 mins post glucose challenge by IPGTT; type: functional, organism-based; summary of the method: as §1
[17] = Cmax in Sprague-Dawley rat at 15 nmol/kg, sc by LC-MS/MS analysis; type: ADME, organism-based; parameters: dose 15 nmol/kg, route subcutaneous; settings: in vivo
Mus musculus [18] = experiment: Antidiabetic activity in C57BL/6J-m+/+Leprdb (db/db) mouse assessed as reduction of blood glucose level at 25 nmol/kg, ip qd administered for 49 days followed by glucose challenge on day 52 measured up to 90 mins post glucose challenge by IPGTT; type: functional, organism-based; summary of the method: as §1
Rattus norvegicus [19] = experiment: Anticoagulant activity in Sprague-Dawley rat assessed as thombin time at 25 nmol/kg, iv administered for 6 days measured on day 7 by coagulometric analysis (reference value: 19.38 +/- 0.72 secs); type: functional
Rattus norvegicus [20] = experiment: Antidiabetic activity in Sprague-Dawley rat assessed as increase of plasma insulin level at 25 nmol/kg, ip administered 0.5 hrs prior to glucose challenge measured at 15 mins by ELISA; type: functional
[21] = Tmax in Sprague-Dawley rat at 15 nmol/kg, sc by LC-MS/MS analysis; type: ADME, organism-based; settings: in vivo
[22] = Half life in Sprague-Dawley rat plasma at 1000 ng/mL by LC-MS/MS analysis; type: ADME, cell-free
[23] = biological target: Glucagon-like peptide 1 receptor (Homo sapiens, UniProt P43220); experiment: Activation of human GLP-1 receptor overexpressed in HEK293 cells assessed as cAMP accumulation after 20 mins by HTRF assay; type: functional, cell-based
Rattus norvegicus [24] = experiment: Anticoagulant activity in Sprague-Dawley rat assessed as prothombin time at 150 nmol/kg, iv administered for 6 days measured on day 7 by coagulometric analysis (reference value: 13.5 +/- 0.32 secs); type: functional
Rattus norvegicus [25] = experiment: Anticoagulant activity in Sprague-Dawley rat assessed as activated […] time at 25 nmol/kg, iv administered for 6 days measured on day 7 by coagulometric analysis (reference value: 26.5 +/- 0.81 secs); type: functional
Rattus norvegicus [26] = experiment: Anticoagulant activity in Sprague-Dawley rat assessed as activated […] time at 150 nmol/kg, iv administered for 6 days measured on day 7 by coagulometric analysis (reference value: 26.5 +/- 0.81 secs); type: functional
Mus musculus [27] = experiment: Hypoglycemic activity in C57BL/6J-m+/+Leprdb (db/db) mouse assessed as reduction of plasma glucose level at 25 nmol/kg, ip administered 0.5 hrs prior to glucose challenge measured after 18 to 21 hrs by IPGTT (reference value: >30 mM); type: functional
Mus musculus [28] = experiment: Antidiabetic activity in C57BL/6J-m+/+Leprdb (db/db) mouse assessed as reduction of blood glucose AUC (0 to 48 hrs) at 25 nmol/kg, ip administered for 0.5 hrs; type: functional, organism-based
Summary of the method: (§2)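 Non-fasted male db/db mice (7 weeks, free access to food and water) got a single ip injection (25 or 150 nmol/kg) or saline. Mean ± SD, n = 6.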

Mus musculus [29] = experiment: Antidiabetic activity in ip dosed C57BL/6J-m+/+Leprdb (db/db) mouse assessed as suppression of body weight gain administered as qd measured over 7 weeks of drug treatment; type: functional, organism-based
Summary of the method: (§3)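 Male and female db/db mice (6 weeks, n = 8/group) were matched on HbA1c and given ip injections once daily for 49 days (25 or 50 nmol/kg; comparator 25 nmol/kg; saline controls). Wild-type C57BL/6 littermates served for normalization. HbA1c was measured weekly and body weight daily.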

Rattus norvegicus [30] = experiment: Antidiabetic activity in Sprague-Dawley rat assessed as reduction of plasma glucose level at 25 nmol/kg, ip administered 0.5 hrs prior to glucose challenge measured at 15 to 60 mins by OGTT; type: functional, organism-based
Mus musculus [31] = experiment: Antidiabetic activity in C57BL/6J-m+/+Leprdb (db/db) mouse assessed as reduction of HbA1c level at 25 to 50 nmol/kg, ip qd measured over 7 weeks of drug treatment; type: functional, organism-based; summary of the method: as §3
Mus musculus [32] = experiment: Hypoglycemic activity in C57BL/6J-m+/+Leprdb (db/db) mouse assessed as time required to reduce plasma glucose level below 8.35 mM at 25 nmol/kg, ip administered for 0.5 hrs; type: functional; summary of the method: as §2
Rattus norvegicus [33] = experiment: AUC (0 to infinity) in Sprague-Dawley rat at 15 nmol/kg, sc by LC-MS/MS analysis; type: ADME, organism-based, Plasma; parameters: dose 15 nmol/kg, route subcutaneous, time infinity; settings: in vivo
Mus musculus [34] = experiment: Antidiabetic activity in C57BL/6J-m+/+Leprdb (db/db) mouse assessed as reduction of blood glucose level at 25 nmol/kg, ip qd administered for 49 days followed by glucose challenge on day 52 measured after 120 mins post glucose challenge by IPGTT; type: functional, organism-based; summary of the method: as §1

Chain of albumin (P02768 whole entry): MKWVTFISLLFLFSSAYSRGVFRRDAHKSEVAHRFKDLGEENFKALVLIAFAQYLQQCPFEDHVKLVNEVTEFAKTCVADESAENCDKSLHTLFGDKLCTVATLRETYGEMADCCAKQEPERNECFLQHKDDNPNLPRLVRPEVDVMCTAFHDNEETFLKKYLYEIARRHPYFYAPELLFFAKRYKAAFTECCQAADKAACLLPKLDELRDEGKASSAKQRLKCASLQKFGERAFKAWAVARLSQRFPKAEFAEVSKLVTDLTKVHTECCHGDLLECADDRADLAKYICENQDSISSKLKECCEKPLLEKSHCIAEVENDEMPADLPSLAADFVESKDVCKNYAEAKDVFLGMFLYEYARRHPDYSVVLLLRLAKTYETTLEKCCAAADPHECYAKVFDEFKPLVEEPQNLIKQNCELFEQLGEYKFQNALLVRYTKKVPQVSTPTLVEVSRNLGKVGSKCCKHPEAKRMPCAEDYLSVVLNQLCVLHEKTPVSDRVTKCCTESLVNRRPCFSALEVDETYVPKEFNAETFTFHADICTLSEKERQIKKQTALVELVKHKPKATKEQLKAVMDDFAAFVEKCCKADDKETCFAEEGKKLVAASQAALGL
Chain of Glucagon-like peptide 1 receptor (P43220 whole entry): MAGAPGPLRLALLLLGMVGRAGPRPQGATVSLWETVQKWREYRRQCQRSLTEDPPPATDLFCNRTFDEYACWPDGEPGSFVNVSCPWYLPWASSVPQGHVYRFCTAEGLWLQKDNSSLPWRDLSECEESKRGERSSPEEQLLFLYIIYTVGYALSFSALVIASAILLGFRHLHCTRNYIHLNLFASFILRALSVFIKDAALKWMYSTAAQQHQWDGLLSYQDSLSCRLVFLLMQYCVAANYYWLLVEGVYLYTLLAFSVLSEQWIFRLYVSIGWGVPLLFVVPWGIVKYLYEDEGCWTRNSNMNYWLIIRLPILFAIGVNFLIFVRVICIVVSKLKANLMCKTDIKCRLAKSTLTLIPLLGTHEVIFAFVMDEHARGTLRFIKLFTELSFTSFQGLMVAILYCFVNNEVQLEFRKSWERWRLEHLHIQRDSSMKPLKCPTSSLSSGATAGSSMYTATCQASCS

SMILES: O=c1oc2ccccc2c(O)c1Cc1c(O)c2ccccc2oc1=O [DICUMAROL]
PT (Rattus norvegicus [1]): 25.22 s
TT (Rattus norvegicus [2]): 36.85 s
APTT (Rattus norvegicus [3]): 56.36 s

half-life [9]: 22.1 h
fraction unbound at 3 h, 100 ug/mL (albumin): 0.036
MRT [15]: 33.8 h
Cmax [17]: 880 ng/mL
Tmax [21]: 1.82 h
half-life at 1000 ng/mL [22]: 67.9 h
EC50 [23]: 0.0368 nM
AUC (Rattus norvegicus [33]): 40600 ng·h/mL
SMILES: CC[C@H](C)[C@H](NC(=O)[C@H](Cc1ccccc1)NC(=O)[C@H](CCC(=O)O)NC(=O)[C@H](CCCCN)NC(=O)[C@H](C)NC(=O)[C@H](C)NC(=O)[C@H](CCC(N)=O)NC(=O)CNC(=O)[C@H](CCC(=O)O)NC(=O)[C@H](CC(C)C)NC(=O)[C@H](Cc1ccc(O)cc1)NC(=O)[C@H](CO)NC(=O)[C@H](CSC1CC(=O)N(CCCCCCCCCCCC(=O)Nc2ccc(C(c3c(O)c4ccccc4oc3=O)c3c(O)c4ccccc4oc3=O)cc2)C1=O)NC(=O)[C@@H](NC(=O)[C@H](CC(=O)O)NC(=O)[C@H](CO)NC(=O)[C@@H](NC(=O)[C@H](Cc1ccccc1)NC(=O)[C@@H](NC(=O)CNC(=O)[C@H](CCC(=O)O)NC(=O)CNC(=O)[C@@H](N)Cc1cnc[nH]1)[C@@H](C)O)[C@@H](C)O)C(C)C)C(=O)N[C@@H](C)C(=O)N[C@@H](Cc1c[nH]c2ccccc12)C(=O)N[C@@H](CC(C)C)C(=O)N[C@H](C(=O)N[C@@H](CCCCN)C(=O)NCC(=O)N[C@@H](CCCNC(=N)N)C(N)=O)C(C)C (stereo not given in full)
Activity (Rattus norvegicus [4]): 582.08 pM
Time (Mus musculus [5]): 35.8 h
Activity (Mus musculus [6]): 13.8 mM
PT (Rattus norvegicus [7]): 13.39 s
Activity (Mus musculus [8]): Active
Activity (Rattus norvegicus [10]): 6.9 mM
Activity (Rattus norvegicus [11]): Active
Activity (Mus musculus [12]): inactive
TT (Rattus norvegicus [13]): 19.49 s
Activity (Mus musculus [14]): <12 mM
Activity (Mus musculus [16]): Active
Activity (Mus musculus [18]): Active
TT (Rattus norvegicus [19]): 19.63 s
Activity (Rattus norvegicus [20]): 1274.72 pM
PT (Rattus norvegicus [24]): 13.55 s
APTT (Rattus norvegicus [25]): 26.39 s
APTT (Rattus norvegicus [26]): 26.38 s
Activity (Mus musculus [27]): <16 mM
Activity (Mus musculus [28]): Active
Activity (Mus musculus [29]): Dose-dependent effect
Activity (Rattus norvegicus [30]): Active
Activity (Mus musculus [31]): Active
Time (Mus musculus [32]): 24.7 h
Activity (Mus musculus [34]): inactive
